Converted amounts (≈) assume the structure as drawn.
Legend:
[1] = tested on: Staphylococcus epidermidis; experiment: Antibacterial activity against Staphylococcus epidermidis ATCC 35547 incubated for 16 to 20 hrs by microdilution method; assay type: functional
Summary of the method: (§1)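 CLSI broth microdilution. 2-fold serial dilutions were made in cation-adjusted Mueller–Hinton broth, with 5% lysed horse blood added for Streptococcus strains, in triplicate. Inoculum 5×10^5 CFU/mL. Plates incubated 36 °C for 16–20 h. MIC taken as the lowest concentration visibly inhibiting growth.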

Streptococcus oralis = experiment: Antibacterial activity against Streptococcus oralis ATCC 9811 incubated for 16 to 20 hrs by microdilution method; assay type: functional; summary of the method: as §1
Staphylococcus aureus [2] = experiment: Antibacterial activity against vancomycin/methicillin-resistant Staphylococcus aureus VRS2 clinical isolate incubated for 16 to 20 hrs by microdilution method; assay type: functional
Bacillus cereus = experiment: Antibacterial activity against Bacillus cereus ATCC 13061 incubated for 16 to 20 hrs by microdilution method; assay type: functional; summary of the method: as §1
Streptococcus pyogenes = experiment: Antibacterial activity against Streptococcus pyogenes ATCC 49399 incubated for 16 to 20 hrs by microdilution method; assay type: functional; summary of the method: as §1
Staphylococcus aureus [3] = experiment: Antibacterial activity against vancomycin/methicillin-resistant Staphylococcus aureus VRS1 clinical isolate incubated for 16 to 20 hrs by microdilution method; assay type: functional
Escherichia coli = experiment: Antibacterial activity against Escherichia coli ATCC 25922 incubated for 16 to 20 hrs by microdilution method; assay type: functional; summary of the method: as §1
[4] = Hemolytic activity against human RBC at 64 ug/ml relative to control; assay type: ADME, cell-based, Erythrocyte; conditions: erythrocyte
Summary of the method: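 Hemolysis was measured at a fixed 64 μg/mL on a 10% red-cell suspension from heparinized human blood. Triton-X served as the positive control, and results are given as percent hemolysis.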

Acinetobacter baumannii = experiment: Antibacterial activity against Acinetobacter baumannii ATCC 17961 incubated for 16 to 20 hrs by microdilution method; assay type: functional; summary of the method: as §1
Klebsiella aerogenes = experiment: Antibacterial activity against Enterobacter aerogenes ATCC 35029 incubated for 16 to 20 hrs by microdilution method; assay type: functional; summary of the method: as §1
Staphylococcus aureus [5] = experiment: Antibacterial activity against methicillin-susceptible Staphylococcus aureus ATCC 29213 incubated for 16 to 20 hrs by microdilution method; assay type: functional
Enterococcus faecium = experiment: Antibacterial activity against Enterococcus faecium NCTC 7171 incubated for 16 to 20 hrs by microdilution method; assay type: functional; summary of the method: as §1
HepG2 = experiment: Cytotoxicity against human HepG2 cells incubated for 16 hrs by XTT assay; assay type: cell-based; conditions: HepG2, 16 h
Summary of the method: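 HepG2 cells were tested with an XTT viability read-out, in triplicate. IC50 was obtained by nonlinear regression.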

Mus musculus = experiment: AUC (0 to last) in ICR mouse peritonitis model infected with methicillin resistant Staphylococcus aureus ATCC 27660 at 10 mg/kg, iv administered as single dose measured up to 8 hrs by UPLC analysis; assay type: ADME, organism-based; design: dose 10 mg/kg, time 0 - last, route intravenous; conditions: in vivo, 8 h
Summary of the method: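 Fast PK: female ICR mice (n = 2 per time point) given single tail-vein iv injection at 5, 10 or 20 mg/kg in 25% DMSO/65% propylene glycol/10% water (2.5, 5 or 10 mg/mL); terminal cardiac blood at 5 min, 40 min, 2, 4, 8 h; plasma analysed by UPLC with internal standard calibration.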

Klebsiella pneumoniae = experiment: Antibacterial activity against Klebsiella pneumoniae ATCC 700603 incubated for 16 to 20 hrs by microdilution method; assay type: functional; summary of the method: as §1
Pseudomonas aeruginosa = experiment: Antibacterial activity against Pseudomonas aeruginosa […] incubated for 16 to 20 hrs by microdilution method; assay type: functional; summary of the method: as §1
[6] = tested on: Staphylococcus haemolyticus; experiment: Antibacterial activity against Staphylococcus haemolyticus ATCC 29970 incubated for 16 to 20 hrs by microdilution method; assay type: functional
Staphylococcus aureus [7] = experiment: Antibacterial activity against mecA-positive multidrug resistant Staphylococcus aureus NRS120 incubated for 16 to 20 hrs by microdilution method; assay type: functional
Bacillus licheniformis = experiment: Antibacterial activity against Bacillus licheniformis ATCC 12759 incubated for 16 to 20 hrs by microdilution method; assay type: functional; summary of the method: as §1
Staphylococcus aureus [8] = experiment: Antibacterial activity against mecA-positive multidrug resistant Staphylococcus aureus COL NRS100 incubated for 16 to 20 hrs by microdilution method; assay type: functional
Enterococcus faecalis [9] = experiment: Antibacterial activity against methicillin-susceptible Enterococcus faecalis ATCC 29212 incubated for 16 to 20 hrs by microdilution method; assay type: functional; summary of the method: as §1
Staphylococcus aureus [10] = experiment: Antibacterial activity against mecA-positive multidrug resistant Staphylococcus aureus NRS119 incubated for 16 to 20 hrs by microdilution method; assay type: functional
Enterococcus faecalis [11] = experiment: Antibacterial activity against vancomycin-resistant Enterococcus faecalis 99 clinical isolate incubated for 16 to 20 hrs by microdilution method; assay type: functional

Row | SMILES | MIC (Escherichia coli) [mg/L] | Activity [4] [%] | MIC (Acinetobacter baumannii) [mg/L] | MIC (Klebsiella aerogenes) [mg/L] | MIC (Staphylococcus aureus [5]) [mg/L] | MIC (Enterococcus faecium) [mg/L] | IC50 (HepG2) [mg/L] | AUClast (Mus musculus) [µg·min/mL] | MIC (Klebsiella pneumoniae) [mg/L] | MIC (Pseudomonas aeruginosa) [mg/L] | other results
1 | CN[C@@H](CC(C)C)C(=O)N[C@H]1C(=O)N[C@@H](CC(N)=O)C(=O)N[C@H]2C(=O)N[C@H]3C(=O)N[C@H](C(=O)N[C@@H](C(=O)O)c4cc(O)cc(O)c4-c4cc3ccc4O)[C@H](O)c3ccc(c(Cl)c3)Oc3cc2cc(c3O[C@H]2O[C@@H](CO)[C@H](O)[C@@H](O)[C@@H]2O[C@@H]2C[C@@](C)(N)[C@@H](O)[C@@H](C)O2)Oc2ccc(cc2Cl)[C@H]1O | – | – | – | – | – | – | – | – | – | – | MIC [1]: 16 mg/L (≈ 11 µM); MIC (Streptococcus oralis): 0.5 mg/L (≈ 0.345 µM); MIC (Staphylococcus aureus [2]): 64 mg/L (≈ 44.2 µM); MIC (Bacillus cereus): 1 mg/L (≈ 0.69 µM); MIC (Streptococcus pyogenes): 0.5 mg/L (≈ 0.345 µM); MIC (Staphylococcus aureus [3]): 512 mg/L (≈ 353 µM)
2 | CS(=O)(=O)Nc1cccc(-n2c(/C=C/c3ccc(F)cc3)nc3ccccc3c2=O)c1 | ≥ 16 | < 1 | ≥ 16 | ≥ 16 | 0.125 (≈ 0.287 µM) | ≥ 8 | 66 (≈ 152 µM) | 819 | ≥ 16 | ≥ 16 | –
3 | N#Cc1ccc(/C=C/c2nc3ccccc3c(=O)n2-c2cccc(N)c2)cc1 | ≥ 16 | 3.3 | ≥ 16 | ≥ 16 | 0.5 (≈ 1.37 µM) | > 128 | 77.2 (≈ 212 µM) | 204 | ≥ 16 | ≥ 16 | MIC [1]: 0.125 mg/L (≈ 0.343 µM); MIC [6]: 1 mg/L (≈ 2.74 µM); MIC (Staphylococcus aureus [7]): 4 mg/L (≈ 11 µM); MIC (Bacillus licheniformis): > 128 mg/L; MIC (Staphylococcus aureus [8]): 4 mg/L (≈ 11 µM); MIC (Streptococcus oralis): > 128 mg/L; MIC (Staphylococcus aureus [2]): 4 mg/L (≈ 11 µM); MIC (Bacillus cereus): > 128 mg/L; MIC (Enterococcus faecalis [9]): > 128 mg/L; MIC (Staphylococcus aureus [10]): 4 mg/L (≈ 11 µM); MIC (Streptococcus pyogenes): > 128 mg/L; MIC (Staphylococcus aureus [3]): 8 mg/L (≈ 22 µM); MIC (Enterococcus faecalis [11]): 16 mg/L (≈ 43.9 µM)
4 | O=c1c2ccccc2nc(/C=C/c2ccccc2)n1-c1cccc(O)c1 | ≥ 16 | – | ≥ 16 | ≥ 16 | 0.5 (≈ 1.47 µM) | ≥ 8 | – | – | ≥ 16 | ≥ 16 | –
5 | O=c1c2ccccc2nc(/C=C/c2ccccc2F)n1-c1cccc(O)c1 | ≥ 16 | – | ≥ 16 | ≥ 16 | 1 (≈ 2.79 µM) | ≥ 8 | – | – | ≥ 16 | ≥ 16 | –
6 | CC(=O)NCc1cccc(-n2c(/C=C/c3ccc(C#N)cc3)nc3ccccc3c2=O)c1 | ≥ 16 | < 1 | ≥ 16 | ≥ 16 | 0.015 (≈ 0.0357 µM) | ≥ 8 | 99 (≈ 235 µM) | 142 | ≥ 16 | ≥ 16 | –
7 | O=c1c2ccccc2nc(/C=C/c2ccncc2)n1-c1cccc(O)c1 | ≥ 16 | – | ≥ 16 | ≥ 16 | 2 (≈ 5.86 µM) | ≥ 8 | – | – | ≥ 16 | ≥ 16 | –
8 | CCc1ccc(/C=C/c2nc3ccccc3c(=O)n2-c2cccc(O)c2)cc1 | ≥ 16 | – | ≥ 16 | ≥ 16 | 0.5 (≈ 1.36 µM) | ≥ 8 | – | – | ≥ 16 | ≥ 16 | –
9 | CC(=O)Nc1cccc(-n2c(/C=C/c3ccc(F)cc3)nc3ccccc3c2=O)c1 | ≥ 16 | 3.6 | ≥ 16 | ≥ 16 | 1 (≈ 2.5 µM) | ≥ 8 | 46.6 (≈ 117 µM) | 284 | ≥ 16 | ≥ 16 | –
10 | COc1ccc(/C=C/c2nc3ccccc3c(=O)n2-c2cccc(O)c2)cc1 | ≥ 16 | – | ≥ 16 | ≥ 16 | 4 (≈ 10.8 µM) | ≥ 8 | – | – | ≥ 16 | ≥ 16 | –
11 | N#Cc1ccc(/C=C/c2nc3cc([N+](=O)[O-])ccc3c(=O)n2-c2cccc(C(=O)O)c2)cc1 | ≥ 16 | – | ≥ 16 | ≥ 16 | 64 (≈ 146 µM) | ≥ 8 | – | – | ≥ 16 | ≥ 16 | –
12 | N#Cc1ccc(/C=C/c2nc3cc(C(=O)O)ccc3c(=O)n2-c2cccc(C(=O)O)c2)cc1 | ≥ 16 | – | ≥ 16 | ≥ 16 | 128 (≈ 293 µM) | ≥ 8 | – | – | ≥ 16 | ≥ 16 | –
13 | O=c1c2ccccc2nc(/C=C/c2ccc3c(c2)OCO3)n1-c1cccc(O)c1 | ≥ 16 | – | ≥ 16 | ≥ 16 | 2 (≈ 5.2 µM) | ≥ 8 | – | – | ≥ 16 | ≥ 16 | –
14 | O=C(O)c1ccc(/C=C/c2nc3ccccc3c(=O)n2-c2cccc(O)c2)cc1 | ≥ 16 | – | ≥ 16 | ≥ 16 | > 128 | ≥ 8 | – | – | ≥ 16 | ≥ 16 | –
15 | N#Cc1ccc(/C=C/c2nc3ccccc3c(=O)n2-c2cccc(C(=O)NCCO)c2)cc1 | ≥ 16 | < 1 | ≥ 16 | ≥ 16 | 1 (≈ 2.29 µM) | ≥ 8 | 70.2 (≈ 161 µM) | 425 | ≥ 16 | ≥ 16 | –
16 | O=c1c2ccccc2nc(Cc2ccccc2)n1-c1cccc(O)c1 | ≥ 16 | – | ≥ 16 | ≥ 16 | 32 (≈ 97.5 µM) | ≥ 8 | – | – | ≥ 16 | ≥ 16 | –

— ChEMBL document CHEMBL3817745, “Structure-Activity Relationship for the 4(3H)-Quinazolinone Antibacterials” (J Med Chem, 2016)
